What all share (format): ADME, organism-based
Data set [1] is described as follows: Oral bioavailability in Sprague-Dawley rat at 1 mg/kg, po. To be noted: in vivo. In outline: (§1)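 Male Sprague Dawley rats, IV/PO crossover pharmacokinetics, dosed at 1 mpk by each route.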
A short description of data set [2]: Ratio of drug level in brain to plasma in iv dosed Sprague-Dawley rat. The conditions noted are these: brain and plasma. In short, it runs like this:
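Male Sprague Dawley rats given a steady-state IV infusion. Ratio is compound concentration in brain over that in plasma.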

A further data set deals with Rattus norvegicus. Briefly: Volume of distribution at steady state in Sprague-Dawley rat at 1 mg/kg, iv and po. Also on record: dose 1 mg/kg. To be noted: in vivo. In outline: as §1

What is called bioavailability is dose-corrected exposure relative to a reference, in per cent. The low end stands for poor availability, the high end for good availability. For orientation: Kp means the ratio of the level in a tissue or fluid to that in plasma or blood.

In the case of `O=C(NCC1(O)CCC(F)(F)CC1)c1cc(-c2ncc(F)cn2)ccc1Cl`, in data set [1], the bioavailability was found to be 84%. In addition, the concentration ratio (Kp) in data set [2] was determined as 1.3. The Vdss with Rattus norvegicus came to 1.3 L/kg.

`O=C(NCC1(O)CCCCCC1)c1cc(-c2ncc(F)cn2)ccc1Cl` showed a bioavailability in data set [1] of 35%. In addition, the partition ratio (Kp) in data set [2] came to 0.7. Also, in the data set with Rattus norvegicus, the Vdss worked out at 0.9 L/kg.
